Tests used:
[1] = target: T1, Inhibitor of nuclear factor kappa-B kinase subunit alpha (Homo sapiens, UniProt O15111); assay: Inhibition of human IKKalpha using ERLLDDRHDSGLDSMKDEE as substrate after 60 mins in presence of ATP by ADP-Glo kinase assay
T1 sequence (O15111 whole entry): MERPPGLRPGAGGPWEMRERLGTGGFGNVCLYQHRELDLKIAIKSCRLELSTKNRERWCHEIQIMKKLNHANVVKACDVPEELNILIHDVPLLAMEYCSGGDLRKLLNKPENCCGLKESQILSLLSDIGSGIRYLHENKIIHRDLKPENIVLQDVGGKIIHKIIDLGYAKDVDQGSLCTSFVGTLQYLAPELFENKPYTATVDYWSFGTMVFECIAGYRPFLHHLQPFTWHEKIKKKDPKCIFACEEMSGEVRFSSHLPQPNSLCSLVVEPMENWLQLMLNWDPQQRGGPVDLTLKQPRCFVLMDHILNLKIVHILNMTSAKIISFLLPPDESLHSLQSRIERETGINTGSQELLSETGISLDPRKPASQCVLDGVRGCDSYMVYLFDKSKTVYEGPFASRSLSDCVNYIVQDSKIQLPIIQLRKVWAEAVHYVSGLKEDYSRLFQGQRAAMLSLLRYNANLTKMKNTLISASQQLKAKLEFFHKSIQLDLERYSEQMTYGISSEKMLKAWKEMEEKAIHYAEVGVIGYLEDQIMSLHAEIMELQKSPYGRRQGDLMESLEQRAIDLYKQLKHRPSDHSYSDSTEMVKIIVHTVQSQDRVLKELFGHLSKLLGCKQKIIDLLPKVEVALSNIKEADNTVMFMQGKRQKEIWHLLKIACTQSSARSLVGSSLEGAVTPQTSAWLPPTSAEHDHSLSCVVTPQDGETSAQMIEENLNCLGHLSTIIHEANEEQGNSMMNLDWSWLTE

[2] = target: T2, Inhibitor of nuclear factor kappa-B kinase subunit epsilon (Homo sapiens, UniProt Q14164); assay: Inhibition of human IKKepsilon using ERLLDDRHDSGLDSMKDEE as substrate after 60 mins in presence of ATP by ADP-Glo kinase assay
T2 sequence (Q14164 whole entry): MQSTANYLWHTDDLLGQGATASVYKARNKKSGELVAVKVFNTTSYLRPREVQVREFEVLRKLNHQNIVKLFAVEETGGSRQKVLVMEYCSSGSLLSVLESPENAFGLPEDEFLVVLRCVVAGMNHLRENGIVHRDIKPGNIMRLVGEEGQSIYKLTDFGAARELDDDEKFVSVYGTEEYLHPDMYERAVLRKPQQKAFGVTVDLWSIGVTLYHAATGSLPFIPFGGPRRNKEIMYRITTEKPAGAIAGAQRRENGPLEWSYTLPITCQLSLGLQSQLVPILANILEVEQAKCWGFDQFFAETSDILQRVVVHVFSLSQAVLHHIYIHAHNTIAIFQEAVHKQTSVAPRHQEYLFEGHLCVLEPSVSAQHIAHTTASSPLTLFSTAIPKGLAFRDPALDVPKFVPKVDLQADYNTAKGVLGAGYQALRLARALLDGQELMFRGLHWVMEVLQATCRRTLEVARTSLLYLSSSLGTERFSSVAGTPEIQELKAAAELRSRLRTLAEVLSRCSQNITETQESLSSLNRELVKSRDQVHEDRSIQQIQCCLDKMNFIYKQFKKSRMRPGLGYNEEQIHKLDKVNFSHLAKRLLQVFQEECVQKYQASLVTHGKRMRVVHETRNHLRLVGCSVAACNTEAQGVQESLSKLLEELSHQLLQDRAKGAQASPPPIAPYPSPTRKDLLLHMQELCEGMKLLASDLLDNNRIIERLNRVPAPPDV

[3] = target: T3, Inhibitor of nuclear factor kappa-B kinase subunit epsilon (Homo sapiens) (UniProt Q14164); assay: Inhibition of human IKKepsilon at 100 uM using ERLLDDRHDSGLDSMKDEE as substrate after 60 mins in presence of ATP by ADP-Glo kinase assay relative to control
T3 sequence (whole entry): T2 sequence (Q14164 whole entry)

[4] = target: Mitogen-activated protein kinase kinase kinase 14 (Homo sapiens, UniProt Q99558); assay: Inhibition of human NIK at 100 uM using AKDVDQGSLCTSFVGTLQY as substrate after 60 mins in presence of ATP by ADP-Glo kinase assay relative to control
Mitogen-activated protein kinase kinase kinase 14, sequence (Q99558 whole entry, looked up): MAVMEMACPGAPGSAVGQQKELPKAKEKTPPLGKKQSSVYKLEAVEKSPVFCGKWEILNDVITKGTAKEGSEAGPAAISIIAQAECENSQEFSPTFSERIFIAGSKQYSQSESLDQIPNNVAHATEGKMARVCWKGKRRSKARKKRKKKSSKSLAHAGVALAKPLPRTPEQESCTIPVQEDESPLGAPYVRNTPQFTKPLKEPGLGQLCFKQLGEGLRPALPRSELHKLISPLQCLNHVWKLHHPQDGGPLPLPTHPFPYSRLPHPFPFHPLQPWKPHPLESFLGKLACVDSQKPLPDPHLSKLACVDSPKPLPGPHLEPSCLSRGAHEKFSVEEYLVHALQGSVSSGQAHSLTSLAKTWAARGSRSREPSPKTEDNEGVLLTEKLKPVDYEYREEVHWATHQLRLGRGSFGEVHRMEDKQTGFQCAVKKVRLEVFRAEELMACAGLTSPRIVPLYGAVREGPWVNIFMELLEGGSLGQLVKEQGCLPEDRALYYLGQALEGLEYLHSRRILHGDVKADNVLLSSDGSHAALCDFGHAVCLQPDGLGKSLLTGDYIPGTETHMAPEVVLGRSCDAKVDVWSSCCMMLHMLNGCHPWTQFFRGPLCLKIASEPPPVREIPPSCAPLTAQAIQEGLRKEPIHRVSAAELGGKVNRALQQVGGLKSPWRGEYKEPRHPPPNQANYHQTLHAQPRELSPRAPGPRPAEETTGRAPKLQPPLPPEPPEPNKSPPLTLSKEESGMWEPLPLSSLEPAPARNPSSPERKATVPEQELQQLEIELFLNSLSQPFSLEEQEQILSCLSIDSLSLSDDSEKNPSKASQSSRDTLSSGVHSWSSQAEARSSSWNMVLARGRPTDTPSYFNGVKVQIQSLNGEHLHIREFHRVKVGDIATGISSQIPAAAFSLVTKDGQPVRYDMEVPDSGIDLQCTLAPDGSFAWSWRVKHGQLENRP

[5] = target: T4, Inhibitor of nuclear factor kappa-B kinase subunit beta (Homo sapiens, UniProt O14920); assay: Inhibition of IKK-beta in human Jurkat cells assessed as reduction in TNFalpha-stimulated IkBalpha degradation preincubated for 60 mins followed by TNFalpha stimulation for 20 mins by immunoblot analysis; format: cell-based
T4 sequence (O14920 whole entry): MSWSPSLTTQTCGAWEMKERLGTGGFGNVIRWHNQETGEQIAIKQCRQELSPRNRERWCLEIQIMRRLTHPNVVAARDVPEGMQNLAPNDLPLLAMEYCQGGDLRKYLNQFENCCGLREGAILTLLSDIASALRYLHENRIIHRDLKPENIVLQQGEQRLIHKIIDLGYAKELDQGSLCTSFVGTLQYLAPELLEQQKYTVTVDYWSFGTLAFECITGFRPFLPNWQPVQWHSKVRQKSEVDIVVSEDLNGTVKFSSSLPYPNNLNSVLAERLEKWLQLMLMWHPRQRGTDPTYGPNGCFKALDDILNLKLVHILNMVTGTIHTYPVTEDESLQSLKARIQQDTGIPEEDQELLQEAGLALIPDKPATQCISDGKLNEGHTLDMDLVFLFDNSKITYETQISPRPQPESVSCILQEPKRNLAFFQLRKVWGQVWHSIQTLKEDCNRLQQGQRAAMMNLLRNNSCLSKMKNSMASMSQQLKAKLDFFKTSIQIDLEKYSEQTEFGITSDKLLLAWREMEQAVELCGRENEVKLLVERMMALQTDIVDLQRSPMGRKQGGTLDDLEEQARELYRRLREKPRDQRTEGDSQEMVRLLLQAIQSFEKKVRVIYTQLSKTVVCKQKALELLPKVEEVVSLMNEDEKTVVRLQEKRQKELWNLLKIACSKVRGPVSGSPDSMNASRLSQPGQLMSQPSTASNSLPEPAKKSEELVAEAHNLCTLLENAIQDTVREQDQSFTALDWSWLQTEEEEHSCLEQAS

MDA-MB-231 [6] = assay: Inhibition of constitutively activated canonical NF-kB signaling pathway in human MDA-MB-231 cells assessed as residual activity at 10 uM after 24 hrs by luciferase reporter gene assay relative to control; format: cell-based
Method in brief: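 MDA-MB-231 cells (constitutive NF-κB) nucleofected with 3 µg of NF-κB-RE firefly luciferase plus TK-Renilla plasmids (10:1), then cultured 24 h. Compound added for a further 6 h or 24 h, without stimulus. Firefly/Renilla ratio expressed as % of DMSO-treated control; mean ± SD of three independent experiments.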

MDA-MB-231 [7] = assay: Cytotoxicity against human MDA-MB-231 cells after 72 hrs by CellTox green assay; format: cell-based; conditions: MDA-MB-231, 72 h
Method in brief: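 MDA-MB-231 cells (5×10^3/well) exposed to 0.001 - 100 µM compound or DMSO vehicle for 72 h. Membrane-integrity loss read by CellTox green fluorescence. IC50 taken by nonlinear regression; mean ± SD of three independent experiments.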

Structure (SMILES)	IC50 [1] [µM]	IC50 [2] [µM]	inhibition [3] [%]	inhibition [4] [%]	IC50 [5] [µM]	Activity (MDA-MB-231 [6]) [%]	IC50 (MDA-MB-231 [7]) [µM]
O=C(Nc1cc(C(F)(F)F)cc(C(F)(F)F)c1)c1nsnc1O	> 100	> 100	30.2	4.34	0.143	63	53
O=C(Nc1cc(C(F)(F)F)cc(C(F)(F)F)c1)c1cc(Cl)ccc1O [IMD-0354]	> 100	> 100	30.5	13.8	0.218	58.3	0.85
